The record followed here is ChEMBL document CHEMBL4311987, “Discovery of novel allosteric site and covalent inhibitors of FBPase with potent hypoglycemic effects” (Eur J Med Chem, 2019).

The source made the active and inactive calls. No cut-off for these calls is given here.

Data set [1] has as its system Hepatocyte. Kind of data set: Inhibition of glucose production in C57BLKS rat Primary hepatocytes at 400 uM incubated for 3 hrs by glucose assay kit method relative to control. It is filed as functional. The gist of the method: (§1)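 Rat primary hepatocytes cultured overnight in DMEM/10% FBS, then pretreated with compounds for 3 h in fresh medium. Switched to glucose-free DMEM with 2 mM sodium pyruvate, 20 mM sodium lactate and compound for 3 h. Medium glucose measured with a kit and normalized to BCA protein. Pathological arm adds 1 µM dexamethasone plus 200 µM cAMP for 3 h. Means ± SEM, n=4.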

Data set [2] in a line: Cytotoxicity against C57BLKS rat Primary hepatocytes assessed as cell viability incubated for 6 hrs by SRB assay. It counts as cell-based, Hepatocyte. The note with it: read-out: Activity. A digest of the protocol: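 Rat primary hepatocytes under physiological conditions exposed to compounds for 6 h. Viability read by sulforhodamine B staining. Means ± SEM of four independent experiments.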
A general note: The SRB assay estimates cell density from bound dye.

Data set [3] has as its target Fructose-1,6-bisphosphatase 1 (Homo sapiens, UniProt P09467, C180S). Nature of the data set: Inhibition of human FBPase C179S mutant expressed in Escherichia coli BL21 (DE3) using FBP as substrate incubated for 5 mins by malachite green dye based spectrophotometry. The gist of the method:
(§2)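 Recombinant human FBPase (wild type or point mutants) was expressed in E. coli BL21 (DE3), purified and stored in 50% glycerol at -20 °C. Reactions ran 5 min at 37 °C, and released phosphate was read by malachite green.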

Data set [4] concerns Hepatocyte. Kind of data set: Inhibition of glucose production in C57BLKS rat Primary hepatocytes incubated for 3 hrs by glucose assay kit method. It is filed as functional, cell-based. A digest of the protocol: as §1
Data set [5] deals with Hepatocyte. Kind of data set: Inhibition of lipid accumulation in C57BLKS rat Primary hepatocytes assessed as reduction in insulin and glucose-induced TC level incubated for 24 hrs. It counts as functional, cell-based. A digest of the protocol: (§3)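 After overnight culture in DMEM, rat primary hepatocytes pretreated with compounds, then held in 25 mM glucose plus 500 nM insulin for 24 h to induce lipid accumulation. Triglyceride and total cholesterol measured with assay kits and normalized to BCA protein. Means ± SEM of four independent experiments.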

Data set [6] deals with Hepatocyte. Nature of the data set: Inhibition of glucose production in cAMP and Dex pre-treated C57BLKS rat Primary hepatocytes incubated for 3 hrs by glucose assay kit method. It is filed as functional, cell-based. The gist of the method:
as §1

The nature of data set [7]: Acute toxicity in C57BL/6 mouse assessed as mortality at 600 mg/kg, po observed for 14 days. It is filed as organism-based. To be noted: in vivo, 336 h. The gist of the method:
(§4)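 Sixteen male C57BL/6 mice, 8 weeks old, were randomised into two groups. Each group got a single oral dose on day 1, either vehicle or 600 mg/kg. Animals were watched for 14 days for mortality, body-weight loss and allergic reactions, against controls.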

Data set [8] relates to Hepatocyte. Kind of data set: Cytotoxicity against C57BLKS rat Primary hepatocytes assessed as cell viability by measuring cellular protein level at 10 to 300 uM by bicinchoninic acid method. It counts as cell-based. A digest of the protocol: (§5)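 Primary hepatocytes isolated from rat, cultured overnight in DMEM with 10% FBS, then exposed to compounds. Cellular protein per group measured by bicinchoninic acid (BCA) method as a viability control. The same protein values serve to normalize glucose, TG and TC contents. Pathological stimulation where applicable: 1 µM dexamethasone plus 200 µM cAMP, or 25 mM glucose plus 500 nM insulin for 24 h. Means ± SEM, four independent experiments.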

Data set [9] is described as follows: Acute toxicity in C57BL/6 mouse assessed as allergic action at 600 mg/kg, po observed for 14 days. It is filed as organism-based. To be noted: in vivo, 336 h. A digest of the protocol:
as §4

Data set [10] has as its system Hepatocyte. Kind of data set: Cytotoxicity against C57BLKS rat Primary hepatocytes assessed as cell viability by measuring cellular protein level at 10 to 100 uM in presence of cAMP and Dex by bicinchoninic acid method. It is filed as cell-based. A digest of the protocol:
as §5

The test system of data set [11] is Hepatocyte. Nature of the data set: Inhibition of lipid accumulation in C57BLKS rat Primary hepatocytes assessed as reduction in insulin and glucose-induced TG level at 10 uM incubated for 24 hrs. It is filed as functional, cell-based. A digest of the protocol:
as §3

For data set [12], the system named is Hepatocyte. Kind of data set: Inhibition of lipid accumulation in C57BLKS rat Primary hepatocytes assessed as reduction in insulin and glucose-induced TG level at 100 uM incubated for 24 hrs. It counts as functional, cell-based. A digest of the protocol: as §3
In data set [13] the test system is Hepatocyte. Nature of the data set: Inhibition of glucose production in cAMP and Dex pre-treated C57BLKS rat Primary hepatocytes at 100 uM incubated for 3 hrs by glucose assay kit method. It is filed as functional. A digest of the protocol: as §1
Data set [14] can be described thus: Acute toxicity in C57BL/6 mouse assessed as weight loss at 600 mg/kg, po observed for 14 days. It counts as organism-based. To be noted: in vivo, 336 h. A digest of the protocol:
as §4

Data set [15] has as its system Hepatocyte. Kind of data set: Inhibition of lipid accumulation in C57BLKS rat Primary hepatocytes assessed as reduction in insulin and glucose-induced TC level at 10 uM incubated for 24 hrs. It counts as functional, cell-based. A digest of the protocol:
as §3

Data set [16] concerns the target T1, Fructose-1,6-bisphosphatase 1 (Homo sapiens) (UniProt P09467).
T1 sequence (whole entry): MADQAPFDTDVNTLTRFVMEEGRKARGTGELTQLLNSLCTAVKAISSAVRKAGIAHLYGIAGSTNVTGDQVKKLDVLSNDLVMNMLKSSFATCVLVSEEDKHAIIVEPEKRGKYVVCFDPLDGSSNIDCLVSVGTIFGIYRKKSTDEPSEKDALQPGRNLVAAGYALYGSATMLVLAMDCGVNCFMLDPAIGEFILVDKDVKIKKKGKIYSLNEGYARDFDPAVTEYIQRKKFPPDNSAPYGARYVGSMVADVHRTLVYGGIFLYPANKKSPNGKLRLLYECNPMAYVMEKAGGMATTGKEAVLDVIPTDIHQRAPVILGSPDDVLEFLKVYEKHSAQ
Kind of data set: Binding affinity to human FBPase expressed in Escherichia coli BL21 (DE3) incubated for 2 hrs by LC-MS analysis.

Data set [17] deals with T1, Fructose-1,6-bisphosphatase 1 (Homo sapiens). Kind of data set: Inhibition of human FBPase expressed in Escherichia coli BL21 (DE3) at 10 times of IC50 using FBP as substrate incubated for 30 to 180 mins mins by malachite green dye based spectrophotometry. A digest of the protocol: (§6)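 Activity was started with 0.4 mM FBP and 0.8 mM Mg2+. Reactions were stopped with 1 M perchloric acid at 30, 60, 90, 120, 150 and 180 min, and phosphate was then detected by malachite green.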

For data set [18] the target is unchanged. Kind of data set: Competitive inhibition of human FBPase expressed in Escherichia coli BL21 (DE3) using FBP as substrate incubated for 5 mins in presence of Mg2+ by malachite green dye based spectrophotometry. A digest of the protocol: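 Malachite-green phosphate readout of human FBPase (300 nM, E. coli-expressed) in 50 mM Tris-HCl pH 7.4 with 0.4 mM FBP, 5 min at 37 °C. Compound concentration was varied at fixed Mg2+ levels, with Mg2+ raised from 1 mM to 10 mM, to assess competition with Mg2+.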

For data set [19], the species on record is Homo sapiens. Nature of the data set: Selectivity index, ratio of IC50 for human FBPase D127A mutant expressed in Escherichia coli BL21 (DE3) to IC50 for human FBPase expressed in Escherichia coli BL21 (DE3). A digest of the protocol: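 IC50 values for each FBPase point mutant and for wild-type human FBPase came from the same malachite-green assay. The index is mutant IC50 divided by wild-type IC50.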

In data set [20] the target is T1, Fructose-1,6-bisphosphatase 1 (Homo sapiens). Kind of data set: Reversible inhibition of human FBPase expressed in Escherichia coli BL21 (DE3) at 20 times diluted IC50 using FBP as substrate preincubated for 30 to 180 mins followed by 20 fold compound dilution by malachite green dye based spectrophotometry. A digest of the protocol: as §6
Data set [21] concerns the target Fructose-1,6-bisphosphatase 1 (Homo sapiens, UniProt P09467, D128A). Kind of data set: Inhibition of human FBPase D127A mutant expressed in Escherichia coli BL21 (DE3) using FBP as substrate incubated for 5 mins by malachite green dye based spectrophotometry. A digest of the protocol:
as §2

Data set [22] addresses T2, Fructose-1,6-bisphosphatase 1 (Homo sapiens, UniProt P09467).
T2 sequence (P09467 whole entry): T1 sequence (whole entry)
Nature of the data set: Binding affinity to human FBPase expressed in Escherichia coli BL21 (DE3) assessed as dissociation constant at 100 uM by UV-visible spectroscopy.

Sequence of Fructose-1,6-bisphosphatase 1 (Homo sapiens, UniProt P09467, C180S) (P09467 2-338 C180S limits assumed): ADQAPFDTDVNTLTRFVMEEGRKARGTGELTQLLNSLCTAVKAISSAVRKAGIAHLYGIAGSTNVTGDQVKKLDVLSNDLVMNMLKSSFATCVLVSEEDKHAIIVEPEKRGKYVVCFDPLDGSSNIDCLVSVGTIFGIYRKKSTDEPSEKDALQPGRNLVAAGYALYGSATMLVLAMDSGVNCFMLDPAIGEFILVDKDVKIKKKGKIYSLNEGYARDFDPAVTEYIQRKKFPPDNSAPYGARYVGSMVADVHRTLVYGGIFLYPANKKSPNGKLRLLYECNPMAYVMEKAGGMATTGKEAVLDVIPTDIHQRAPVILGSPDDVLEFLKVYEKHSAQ
Sequence of Fructose-1,6-bisphosphatase 1 (Homo sapiens, UniProt P09467, D128A) (P09467 2-338 D128A limits assumed): as the sequence (P09467 2-338 C180S limits assumed) above, with D127A, S179C counted along it

For orientation: inhibition means the relative decrease from the control value, in per cent. Broadly, the IC50 is the concentration that gives 50% inhibition. Read a low IC50 as higher potency. As to `CCOC(=O)C(C)(C)Oc1ccc(F)c(/C=C/[N+](=O)[O-])c1`, the inhibition at 400 µM in data set [1] came out at 90%. Further, the viability at 6 h in data set [2] is above 80%. Half-maximal inhibition in data set [3] (IC50) was put at 3600 nM. The inhibition entry in [4], in data set [5] and in data set [6] was “Dose-dependent effect” throughout. The Activity entry in [7], in data set [8], in data set [9], in data set [10] and in data set [14] was “Non-Toxic” throughout. Also, the inhibition entry in data set [11] and in [15] was “Active” each time. Further, the inhibition entry in [12] was “inactive”. Also, the inhibition at 100 µM in data set [13] came to 95%.
Turning to `O=[N+]([O-])/C=C/c1cccc(F)c1`, the IC50 in data set [3] was 890 nM; in [21], 4000 nM. Moreover, in data set [16], the result was Active. For the same molecule, the inhibition in [17] was 100%. For the same molecule, the inhibition result in data set [18] and in data set [20] was “Active” throughout. Also, in data set [19], the Ratio IC50 worked out at 13.
Usually Kd stands for the concentration at which binding is half-saturated. As for `N#Cc1ccc(/C=C/[N+](=O)[O-])cc1`, the IC50 was 430 nM in [3] and 2000 nM in data set [21]. Moreover, the result in [16] was Active. Also, the inhibition in data set [17] was found to be 100%. In addition, the Kd in data set [22] is 54000 nM. In addition, the inhibition entry in [18] and in [20] was “Active” throughout. Besides, in [19], the Ratio IC50 was determined as 5.7.
